By IC50 is commonly meant the concentration at which inhibition is half-maximal. The term inhibition denotes the drop in the measured response relative to a control, in per cent. Broadly, the logP is the decadic logarithm of the partition coefficient of the neutral form, usually between octanol and water. A low value points to a more hydrophilic compound.

The source made the active and inactive calls. No cut-off for these calls is given here. Where only a bound is given, the exact number is not on record here.

Series [1] addresses T1, Potassium voltage-gated channel subfamily A member 1 (Homo sapiens, UniProt Q09470). As to the kind of experiment: Inhibition of Kv1.1 (unknown origin).
Series [2] concerns the target T2, Potassium voltage-gated channel subfamily A member 1 (Rattus norvegicus, UniProt P10499). As to the kind of experiment: Inhibition of recombinant rat Kv1.1 expressed in HEK293 cells at -90 mV holding potential by whole cell patch clamp Qpatch method. It counts as cell-based. The gist of the method:
(§1)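 HEK-293 cells carrying Kv1 channels, either stably expressed (Kv1.1, 1.2, 1.3, 1.4, 1.6, tandem Kv1.1 or 1.2 homotetramers) or transiently transfected (concatemers). Currents were recorded by automated whole-cell clamp with 2-3 MΩ pin-holes. Bath solution (mM): 135 NaCl, 5 KCl, 2 CaCl2, 2 MgCl2, 5 Hepes, 10 sucrose, pH 7.4. Holding potential was −90 mV, with steps to +20 mV for 300 ms. The 10 mM stocks were made in extracellular solution and diluted before use. The readout was steady-state current averaged after 200 ms, and peak current for Kv1.4.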
In general terms: Patch clamp records ionic current or voltage across a cell membrane.

Series [3] deals with Kv1.4 (Rattus norvegicus, UniProt P15385). As to the kind of experiment: Inhibition of recombinant rat Kv1.4 expressed in HEK293 cells at 10 uM at -90 mV holding potential by whole cell patch clamp Qpatch method relative to control. The series is classed as cell-based. To be noted: HEK293 cells expressing recombinant rat Kv1.4. The gist of the method: as §1
Kv1.4, sequence (P15385 whole entry): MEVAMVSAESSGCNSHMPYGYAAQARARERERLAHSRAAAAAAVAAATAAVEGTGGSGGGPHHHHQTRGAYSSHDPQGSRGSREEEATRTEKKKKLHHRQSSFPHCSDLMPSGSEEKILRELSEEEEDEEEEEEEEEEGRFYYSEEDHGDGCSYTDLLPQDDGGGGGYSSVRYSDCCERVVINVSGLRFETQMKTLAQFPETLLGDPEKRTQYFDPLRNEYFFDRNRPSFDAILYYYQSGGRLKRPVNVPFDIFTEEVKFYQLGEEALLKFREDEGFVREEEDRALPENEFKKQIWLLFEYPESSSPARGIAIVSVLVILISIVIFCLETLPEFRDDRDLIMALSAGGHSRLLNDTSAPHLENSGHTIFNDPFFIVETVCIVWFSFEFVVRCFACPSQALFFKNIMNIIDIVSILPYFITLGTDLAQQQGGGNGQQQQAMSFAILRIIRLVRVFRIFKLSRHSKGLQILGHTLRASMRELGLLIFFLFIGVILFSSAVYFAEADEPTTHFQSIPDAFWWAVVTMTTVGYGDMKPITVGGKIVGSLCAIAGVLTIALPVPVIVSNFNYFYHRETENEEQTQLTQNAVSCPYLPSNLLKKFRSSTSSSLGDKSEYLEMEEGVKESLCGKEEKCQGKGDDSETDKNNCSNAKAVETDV
Series [4] addresses Potassium voltage-gated channel subfamily A member 3 (Rattus norvegicus) (UniProt P15384). As to the kind of experiment: Inhibition of recombinant rat Kv1.3 expressed in HEK293 cells at 10 uM at -90 mV holding potential by whole cell patch clamp Qpatch method relative to control. It counts as cell-based. The gist of the method: as §1
In series [5] the target is Kv1.2 (Rattus norvegicus, UniProt P63142). Nature of the series: Inhibition of recombinant rat Kv1.2 expressed in HEK293 cells at 10 uM at -90 mV holding potential by whole cell patch clamp Qpatch method relative to control. To be noted: HEK293 cells expressing recombinant rat Kv1.2. It counts as cell-based. The gist of the method: as §1
Kv1.2, sequence (P63142 whole entry): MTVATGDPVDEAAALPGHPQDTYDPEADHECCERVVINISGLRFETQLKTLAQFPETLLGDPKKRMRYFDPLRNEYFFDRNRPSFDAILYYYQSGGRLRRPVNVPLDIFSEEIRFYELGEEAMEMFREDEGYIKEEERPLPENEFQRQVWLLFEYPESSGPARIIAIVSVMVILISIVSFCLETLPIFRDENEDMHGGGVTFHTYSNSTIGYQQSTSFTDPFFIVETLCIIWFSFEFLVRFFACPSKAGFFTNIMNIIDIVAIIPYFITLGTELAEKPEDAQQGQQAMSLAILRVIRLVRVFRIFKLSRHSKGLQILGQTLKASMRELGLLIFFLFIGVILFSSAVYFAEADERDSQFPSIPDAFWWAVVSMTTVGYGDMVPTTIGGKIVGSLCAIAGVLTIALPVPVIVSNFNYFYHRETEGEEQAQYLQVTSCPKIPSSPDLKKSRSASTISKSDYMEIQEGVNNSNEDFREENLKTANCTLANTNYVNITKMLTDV
Series [6] addresses Potassium voltage-gated channel subfamily A member 1 (Rattus norvegicus) (UniProt P10499). Nature of the series: Inhibition of recombinant rat Kv1.1 expressed in HEK293 cells at 10 uM at -90 mV holding potential by whole cell patch clamp Qpatch method relative to control. The series is classed as cell-based. The gist of the method: as §1
Series [7] addresses Kv1.6 (Rattus norvegicus, UniProt P17659). As to the kind of experiment: Inhibition of recombinant rat Kv1.6 expressed in HEK293 cells at 10 uM at -90 mV holding potential by whole cell patch clamp Qpatch method relative to control. The series is classed as cell-based. To be noted: HEK293 cells expressing recombinant rat Kv1.6. The gist of the method:
as §1

Series [8] relates to HEK293. Nature of the series: Phototoxicity against HEK293 cells under UV irradiation. The series is classed as cell-based. To be noted: human.
The nature of series [9]: Neurotoxicity in C57BL/6J mouse corpus callosum assessed as effect on amplitude of unmyelinated axon N2 wave at 1 uM relative to baseline. It counts as toxicity, tissue-based. To be noted: ex_vivo. The gist of the method: (§2)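 Male C57BL/6J mice (16 weeks old) kept on normal diet for 8 weeks (n = 5). Coronal slices (400 µm) containing hippocampus. CC stimulated monopolarly at 0.033 Hz (100 µs); field cAPs recorded on contralateral CC at 40–50% maximum response. After 10 min of stable baseline, compound applied at 1 or 10 µM from 10 mM aCSF stock. Mean ± SEM; n = animals.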

The species named for series [10] is Mus musculus. Nature of the series: (§3) Neuroprotective activity against cuprizone-induced demyelination in C57BL/6J mouse corpus callosum assessed as improvement in neuronal conduction by measuring increase in amplitude of unmyelinated axon N2 wave at 1 uM relative to baseline. It counts as functional. The gist of the method: (§4)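 Male C57BL/6J mice (16 weeks old) fed chow with 0.2% cuprizone for 8 weeks (n = 7). Coronal slices (400 µm) containing hippocampus. CC stimulated monopolarly at 0.033 Hz (100 µs); extracellular field cAPs recorded on contralateral CC at 40–50% maximum response. After 10 min of stable baseline, compound applied at 1 or 10 µM from 10 mM aCSF stock. Mean ± SEM; n = animals.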

The species entered for series [11] is Mus musculus. As to the kind of experiment: (§5) Neuroprotective activity against cuprizone-induced demyelination in C57BL/6J mouse corpus callosum assessed as improvement in neuronal conduction by measuring increase in amplitude of unmyelinated axon N2 wave at 10 uM relative to baseline. The series is classed as functional. The gist of the method: as §4
A short description of series [12]: Neurotoxicity in C57BL/6J mouse corpus callosum assessed as effect on amplitude of unmyelinated axon N2 wave at 10 uM relative to baseline. It counts as toxicity, tissue-based. To be noted: ex_vivo. The gist of the method: as §2
In series [13] the target is Potassium voltage-gated channel subfamily A member 2 (Rattus norvegicus, UniProt P63142). Nature of the series: Inhibition of recombinant rat Kv1.2(4) expressed in HEK293 cells at -90 mV holding potential by whole cell patch clamp Qpatch method. It counts as cell-based. The gist of the method:
as §1

For series [14], the target named is T3, Potassium voltage-gated channel subfamily A member 1/2 (Kv1.1/Kv1.2) (Rattus norvegicus) (UniProt P10499+P63142). As to the kind of experiment: Inhibition of recombinant rat Kv(1.1)2/Kv(1.2)2 expressed in HEK293 cells assessed as time constant for activation of Kv1.1 channel current at 10 uM at -90 mV holding potential by whole cell patch clamp Qpatch method (reference value: 2.8 +/- 0.4 ms). The series is classed as cell-based.
T3 sequence (P10499 whole entry, looked up): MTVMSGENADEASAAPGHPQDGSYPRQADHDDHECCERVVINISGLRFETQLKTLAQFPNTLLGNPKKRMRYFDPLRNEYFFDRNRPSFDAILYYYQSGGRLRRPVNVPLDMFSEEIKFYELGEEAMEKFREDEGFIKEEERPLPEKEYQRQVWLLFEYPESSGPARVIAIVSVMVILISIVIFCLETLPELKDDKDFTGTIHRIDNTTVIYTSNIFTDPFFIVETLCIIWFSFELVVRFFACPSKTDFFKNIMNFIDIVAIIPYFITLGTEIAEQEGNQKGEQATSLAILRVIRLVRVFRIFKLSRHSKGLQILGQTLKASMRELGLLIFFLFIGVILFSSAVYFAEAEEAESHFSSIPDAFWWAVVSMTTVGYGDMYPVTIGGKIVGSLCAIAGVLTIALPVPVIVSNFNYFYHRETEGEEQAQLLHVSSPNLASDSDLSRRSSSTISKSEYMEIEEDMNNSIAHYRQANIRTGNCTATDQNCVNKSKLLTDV
T3 sequence (P63142 whole entry, looked up): as the sequence (P63142 whole entry) above

The target in series [15] is T4, Potassium voltage-gated channel subfamily A member 1/2 (Kv1.1/Kv1.2) (Rattus norvegicus, UniProt P10499+P63142). As to the kind of experiment: Inhibition of recombinant rat Kv(1.1)3/Kv1.2 expressed in HEK293 cells at -90 mV holding potential by whole cell patch clamp Qpatch method. It counts as cell-based. The gist of the method:
as §1

Series [16] concerns the target T2, Potassium voltage-gated channel subfamily A member 1. Nature of the series: Inhibition of recombinant rat Kv(1.1)4 expressed in HEK293 cells at -90 mV holding potential by whole cell patch clamp Qpatch method. The series is classed as cell-based. The gist of the method: as §1
In series [17] the target is T4, Potassium voltage-gated channel subfamily A member 1/2 (Kv1.1/Kv1.2). As to the kind of experiment: Inhibition of recombinant rat Kv(1.1)2/Kv(1.2)2 expressed in HEK293 cells at -90 mV holding potential by whole cell patch clamp Qpatch method. The series is classed as cell-based. The gist of the method:
as §1

Series [18] concerns the target T3, Potassium voltage-gated channel subfamily A member 1/2 (Kv1.1/Kv1.2) (Rattus norvegicus). Nature of the series: Inhibition of recombinant rat Kv1.2/1.2/1.1/1.1 expressed in HEK293 cells at 10 uM at -90 mV holding potential by whole cell patch clamp Qpatch method relative to control. It counts as cell-based. The gist of the method:
as §1

Series [19] has as its target T1, Potassium voltage-gated channel subfamily A member 1. Nature of the series: Inhibition of Kv1.1 (unknown origin) expressed in HEK293 cells by whole cell patch clamp Qpatch method. The series is classed as cell-based. The gist of the method:
as §1

In series [20] the target is T3, Potassium voltage-gated channel subfamily A member 1/2 (Kv1.1/Kv1.2) (Rattus norvegicus). As to the kind of experiment: Inhibition of recombinant rat Kv1.1/1.1/1.2/1.2 expressed in HEK293 cells at 10 uM at -90 mV holding potential by whole cell patch clamp Qpatch method relative to control. It counts as cell-based. The gist of the method:
as §1

A short description of series [21]: as §3. The series is classed as functional. The gist of the method: as §4
The target in series [22] is Potassium voltage-gated channel subfamily A member 1 (Rattus norvegicus) (UniProt P10499). Nature of the series: Inhibition of recombinant rat Kv1.1 concatamer expressed in HEK293 cells assessed as time constant for activation of Kv1.1 channel current at -90 mV holding potential by whole cell patch clamp Qpatch method (reference value: 2.2 +/- 0.1 ms). It counts as cell-based.
Potassium voltage-gated channel subfamily A member 1 (Rattus norvegicus), sequence (P10499 whole entry): as the sequence (P10499 whole entry, looked up) above

The target is the same in series [23]. As to the kind of experiment: Inhibition of recombinant rat Kv1.1 expressed in HEK293 cells assessed as time constant for activation of Kv1.1 channel current at 10 uM at -90 mV holding potential by whole cell patch clamp Qpatch method (reference value: 1.9 +/- 0.15 ms). The series is classed as cell-based.
The target of series [24] is T4, Potassium voltage-gated channel subfamily A member 1/2 (Kv1.1/Kv1.2). Nature of the series: Inhibition of recombinant rat Kv1.1/Kv(1.2)3 expressed in HEK293 cells at -90 mV holding potential by whole cell patch clamp Qpatch method. The series is classed as cell-based. The gist of the method: as §1
Series [25] concerns the target T3, Potassium voltage-gated channel subfamily A member 1/2 (Kv1.1/Kv1.2) (Rattus norvegicus). Nature of the series: Inhibition of recombinant rat Kv1.2/1.1/1.2/1.1 expressed in HEK293 cells at 10 uM at -90 mV holding potential by whole cell patch clamp Qpatch method relative to control. It counts as cell-based. The gist of the method: as §1
Series [26] can be described thus: Partition coefficient, logP of the compound. To be noted: octanol/water. The series is classed as physicochemical.
Series [27] is described as follows: as §5. It counts as functional. The gist of the method:
as §4

In series [28] the target is Potassium voltage-gated channel subfamily A member 1 (Rattus norvegicus) (UniProt P10499). Nature of the series: Inhibition of recombinant rat Kv1.1 expressed in HEK293 cells assessed as shift of half maximal vale for activation at 10 uM at -90 mV holding potential by whole cell patch clamp Qpatch method. The series is classed as cell-based.
The target of series [29] is T3, Potassium voltage-gated channel subfamily A member 1/2 (Kv1.1/Kv1.2) (Rattus norvegicus). As to the kind of experiment: Inhibition of recombinant rat Kv(1.1)3/Kv1.2 expressed in HEK293 cells assessed as time constant for activation of Kv1.1 channel current at 10 uM at -90 mV holding potential by whole cell patch clamp Qpatch method (reference value: 3.1 +/- 0.2 ms). It counts as cell-based.

Kv1.6, sequence (P17659 whole entry): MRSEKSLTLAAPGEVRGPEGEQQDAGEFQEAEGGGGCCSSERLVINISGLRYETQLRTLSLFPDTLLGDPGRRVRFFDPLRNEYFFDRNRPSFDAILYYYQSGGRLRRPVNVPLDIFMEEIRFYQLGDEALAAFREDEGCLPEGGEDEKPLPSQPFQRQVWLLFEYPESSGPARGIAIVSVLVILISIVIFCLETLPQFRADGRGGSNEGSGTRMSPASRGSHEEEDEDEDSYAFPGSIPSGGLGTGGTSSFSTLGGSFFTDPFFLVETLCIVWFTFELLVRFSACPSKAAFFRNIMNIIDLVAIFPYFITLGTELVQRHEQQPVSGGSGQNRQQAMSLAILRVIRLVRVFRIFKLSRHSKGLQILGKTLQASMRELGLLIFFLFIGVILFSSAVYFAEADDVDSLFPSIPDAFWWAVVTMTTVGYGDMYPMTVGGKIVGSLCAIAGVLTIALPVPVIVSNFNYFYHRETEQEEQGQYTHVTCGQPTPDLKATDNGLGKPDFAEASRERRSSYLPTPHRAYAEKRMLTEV
Potassium voltage-gated channel subfamily A member 3 (Rattus norvegicus), sequence (P15384 whole entry): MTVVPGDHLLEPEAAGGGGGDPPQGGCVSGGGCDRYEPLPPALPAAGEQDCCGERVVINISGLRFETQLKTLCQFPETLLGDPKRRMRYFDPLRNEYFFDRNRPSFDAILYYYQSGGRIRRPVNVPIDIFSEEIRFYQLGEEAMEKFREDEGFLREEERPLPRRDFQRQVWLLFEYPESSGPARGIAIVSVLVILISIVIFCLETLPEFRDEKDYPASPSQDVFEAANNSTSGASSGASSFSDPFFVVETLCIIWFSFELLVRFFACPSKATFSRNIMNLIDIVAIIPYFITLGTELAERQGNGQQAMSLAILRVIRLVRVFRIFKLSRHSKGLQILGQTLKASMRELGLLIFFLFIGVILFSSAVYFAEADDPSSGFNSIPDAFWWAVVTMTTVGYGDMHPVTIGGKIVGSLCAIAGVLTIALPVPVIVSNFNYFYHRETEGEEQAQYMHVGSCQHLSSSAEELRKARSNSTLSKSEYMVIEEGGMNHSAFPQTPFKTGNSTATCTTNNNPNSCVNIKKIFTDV
T2 sequence (P10499 whole entry): as the sequence (P10499 whole entry, looked up) above
T1 sequence (Q09470 whole entry): as the sequence (P10499 whole entry, looked up) above, with A9V, I202V, T213N, I449M, A471V, G476A, A480T, T481A, D482N counted along it
Potassium voltage-gated channel subfamily A member 2, sequence (P63142 whole entry): as the sequence (P63142 whole entry) above

In turn, `O=C(NCC1CCCCN1)c1cc(OCC(F)(F)F)ccc1OCC(F)(F)F` (stereo not drawn) [FLECAINIDE] came in with an IC50 in series [1] of 209 µM.

Turning to `COc1cc(CNC(=O)CCCC/C=C/C(C)C)ccc1O` [CAPSAICIN], in series [1], the IC50 was determined as 29 µM.

Molecule `CC[N+](CC)(CC)CC` [TETRYLAMMONIUM] had an IC50 in series [1] of 30 µM.

For the molecule `CC(C)(C)OC(=O)NCCNC(=O)c1ccc(-c2c3nc(c(-c4ccc(C(=O)NCCNC(=O)OC(C)(C)C)cc4)c4ccc([nH]4)c(-c4ccc(C(=O)NCCNC(=O)OC(C)(C)C)cc4)c4nc(c(-c5ccc(C(=O)NCCNC(=O)OC(C)(C)C)cc5)c5ccc2[nH]5)C=C4)C=C3)cc1`, the IC50 in series [2] is 13 µM.

In the case of `COC(=O)C1=C(C)NC(C)=C(C(=O)OC)C1c1ccccc1[N+](=O)[O-]` [NIFEDIPINE], the IC50 in series [1] was determined as 96 µM.

On to `Cc1ccc(C(c2ccc(C)cc2)(c2ccc(C(=O)NCCCCN)[nH]2)c2ccc(C(=O)NCCCCN)[nH]2)cc1.Cl.Cl`, for which the inhibition at 10 µM in [3] came out at 3%; in series [5], 3%; in series [7], 4%. Besides, the inhibition in [4] and in series [6] was 8% each time. Further, the Activity entry in series [8] is “Non-Toxic”.

For the molecule `Nc1ccncc1` [DALFAMPRIDINE], the Activity in series [9] worked out at 105.3%; in [12] it was 105.7%. Moreover, the outcome in series [10] and in series [11] was inactive.

As to `Cc1ccc(C(c2ccc(C)cc2)(c2ccc(C(=O)NCCCN)[nH]2)c2ccc(C(=O)NCCCN)[nH]2)cc1.Cl.Cl`, the inhibition at 10 µM was found to be 16% in series [3], 6% in series [5] and 5% in [7]. The inhibition was determined as 32% in [4] and 35% in [6]. Besides, the Activity entry in series [8] is “Non-Toxic”.

In turn, `COc1ccc([C@@H]2Sc3ccccc3N(CCN(C)C)C(=O)[C@@H]2OC(C)=O)cc1` [DILTIAZEM] gave an IC50 in [1] of 144 µM.

Take `Cc1ccc(C(c2ccc(C)cc2)(c2ccc(C(=O)NCCN)[nH]2)c2ccc(C(=O)NCCN)[nH]2)cc1.Cl.Cl`: the inhibition at 10 µM is 5% in [3], 1% in series [5] and 1% in series [7]. The IC50 in series [13] is above 100 µM; in [15], 54 µM; in series [16], 14 µM; in series [17], 57 µM; in series [19] it was 16 µM; in series [24] it was above 100 µM. Besides, the IC50 in series [2] was found to be 16 µM. Also, the inhibition is 15% in series [4]; 40% in series [6]; 15% in series [18]; 13% in [20]; 15% in series [25]. Moreover, the Activity is given as 100.9% in series [9]; “Non-Toxic” in series [8]; 108.2% in series [21]; 127.8% in [27]; 102.6% in series [12]. Besides, the TIME turned out to be 5e-06 h in series [14], 5.42e-06 h in series [22], 5.64e-06 h in [23] and 3.89e-06 h in [29]. Besides, the logP in series [26] was -1.05. The V1/2 in series [28] amounted to 40 mV.

(Values after ChEMBL document CHEMBL4007435, “A Rational Design of a Selective Inhibitor for Kv1.1 Channels Prevalent in Demyelinated Nerves That Improves Their Impaired Axonal Conduction” (J Med Chem, 2017).)
